Data on one molecule can be found in ChEMBL document CHEMBL1165965, “Synthesis and structure-activity relationships of 1,2,3,4-tetrahydropyrido[2,3-b]pyrazines as potent and selective inhibitors of the anaplastic lymphoma kinase” (Bioorg Med Chem, 2010).

Experiment [1] has as its target Cyclin-dependent kinase 11B (Homo sapiens) (UniProt P21127). In words: Inhibition of CDC2L1 at 1 uM.
The target of experiment [2] is Protein kinase C delta type (Homo sapiens) (UniProt Q05655). Put plainly: Inhibition of PRKCD at 1 uM.
In experiment [3] the target is T1, Serine/threonine-protein kinase D1 (Homo sapiens) (UniProt Q15139).
T1 sequence (whole entry): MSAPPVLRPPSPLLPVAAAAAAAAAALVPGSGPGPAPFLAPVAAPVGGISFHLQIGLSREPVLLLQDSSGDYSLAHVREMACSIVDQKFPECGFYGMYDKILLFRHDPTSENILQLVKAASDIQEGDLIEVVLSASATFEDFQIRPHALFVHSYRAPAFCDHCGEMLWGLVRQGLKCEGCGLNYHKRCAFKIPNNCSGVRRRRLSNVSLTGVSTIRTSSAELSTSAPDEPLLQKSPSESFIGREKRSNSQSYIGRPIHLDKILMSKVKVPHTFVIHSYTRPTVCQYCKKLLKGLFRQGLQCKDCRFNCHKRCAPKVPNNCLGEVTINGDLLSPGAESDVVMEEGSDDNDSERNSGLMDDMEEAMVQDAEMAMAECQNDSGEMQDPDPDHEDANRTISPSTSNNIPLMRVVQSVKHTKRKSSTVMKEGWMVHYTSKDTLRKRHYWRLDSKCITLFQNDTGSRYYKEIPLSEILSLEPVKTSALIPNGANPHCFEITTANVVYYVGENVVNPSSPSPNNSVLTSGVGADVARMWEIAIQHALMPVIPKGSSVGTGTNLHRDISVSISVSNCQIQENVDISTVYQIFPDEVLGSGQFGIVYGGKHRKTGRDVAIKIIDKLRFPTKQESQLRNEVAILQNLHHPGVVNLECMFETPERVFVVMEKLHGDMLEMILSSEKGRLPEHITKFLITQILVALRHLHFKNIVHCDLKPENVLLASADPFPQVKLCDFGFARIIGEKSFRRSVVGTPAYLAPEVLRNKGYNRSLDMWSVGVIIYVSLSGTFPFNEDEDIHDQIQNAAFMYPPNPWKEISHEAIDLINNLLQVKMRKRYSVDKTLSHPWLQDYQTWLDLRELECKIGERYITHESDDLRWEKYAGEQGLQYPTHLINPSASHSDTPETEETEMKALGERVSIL
Put plainly: Inhibition of PRKD1 at 1 uM.

The target of experiment [4] is Misshapen-like kinase 1 (Homo sapiens) (UniProt Q8N4C8). In words: Inhibition of MINK at 1 uM.
Experiment [5] addresses Hepatocyte growth factor receptor (Homo sapiens) (UniProt P08581). Put plainly: Inhibition of MET at 1 uM. Put shortly:
(§1)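 Single-concentration screen on the Ambit KINOMEscan platform, run against a panel of 250–400 kinases. Per-kinase inhibition was also summarized as S(90), the fraction of kinases inhibited by more than 90%.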

The target in experiment [6] is Casein kinase I isoform gamma-3 (Homo sapiens) (UniProt Q9Y6M4). Put plainly: Inhibition of CSNK1G3 at 1 uM. In outline:
(§2)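 Single-concentration screen using Ambit Bioscience KINOMEscan technology across a panel of 250–400 kinases. Per-kinase inhibition from this screen was summarized as S(90), the fraction of kinases inhibited by more than 90%.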

In experiment [7] the target is Tyrosine-protein kinase Yes (Homo sapiens) (UniProt P07947). Put plainly: Inhibition of YES at 1 uM.
The subject of experiment [8] is Phosphatidylinositol 4,5-bisphosphate 3-kinase catalytic subunit alpha isoform (Homo sapiens), P42336 [H1047Y]. Put plainly: Inhibition of PIK3CA H1047Y mutant at 1 uM.
For experiment [9], the target named is Ephrin type-A receptor 2 (Homo sapiens) (UniProt P29317). Put plainly: Inhibition of EPHA2 at 1 uM. Put shortly: as §2
For experiment [10], the target named is Wee1-like protein kinase 2 (Homo sapiens) (UniProt P0C1S8). In words: Inhibition of WEE2 at 1 uM.
Experiment [11] deals with Tyrosine-protein kinase ABL1 (Homo sapiens), P00519 [H396P]. Put plainly: Inhibition of ABL1 H396P mutant at 1 uM. Put shortly:
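Ambit KINOMEscan screen at a single concentration across a 250–400 kinase panel, recorded as percent inhibition. Selectivity was expressed as S(90), the fraction of kinases inhibited >90%.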

The target of experiment [12] is Serine/threonine-protein kinase PAK 3 (Homo sapiens) (UniProt O75914). Put plainly: Inhibition of PAK3 at 1 uM.
In experiment [13] the target is Bone morphogenetic protein receptor type-1B (Homo sapiens) (UniProt O00238). Put plainly: Inhibition of BMPR1B at 1 uM.
Experiment [14] has as its target Mitogen-activated protein kinase 10 (Homo sapiens) (UniProt P53779). In words: Inhibition of JNK3 at 1 uM. Put shortly: as §1
Experiment [15] concerns the target T2, Mitogen-activated protein kinase kinase kinase kinase 3 (Homo sapiens) (UniProt Q8IVH8).
T2 sequence (whole entry): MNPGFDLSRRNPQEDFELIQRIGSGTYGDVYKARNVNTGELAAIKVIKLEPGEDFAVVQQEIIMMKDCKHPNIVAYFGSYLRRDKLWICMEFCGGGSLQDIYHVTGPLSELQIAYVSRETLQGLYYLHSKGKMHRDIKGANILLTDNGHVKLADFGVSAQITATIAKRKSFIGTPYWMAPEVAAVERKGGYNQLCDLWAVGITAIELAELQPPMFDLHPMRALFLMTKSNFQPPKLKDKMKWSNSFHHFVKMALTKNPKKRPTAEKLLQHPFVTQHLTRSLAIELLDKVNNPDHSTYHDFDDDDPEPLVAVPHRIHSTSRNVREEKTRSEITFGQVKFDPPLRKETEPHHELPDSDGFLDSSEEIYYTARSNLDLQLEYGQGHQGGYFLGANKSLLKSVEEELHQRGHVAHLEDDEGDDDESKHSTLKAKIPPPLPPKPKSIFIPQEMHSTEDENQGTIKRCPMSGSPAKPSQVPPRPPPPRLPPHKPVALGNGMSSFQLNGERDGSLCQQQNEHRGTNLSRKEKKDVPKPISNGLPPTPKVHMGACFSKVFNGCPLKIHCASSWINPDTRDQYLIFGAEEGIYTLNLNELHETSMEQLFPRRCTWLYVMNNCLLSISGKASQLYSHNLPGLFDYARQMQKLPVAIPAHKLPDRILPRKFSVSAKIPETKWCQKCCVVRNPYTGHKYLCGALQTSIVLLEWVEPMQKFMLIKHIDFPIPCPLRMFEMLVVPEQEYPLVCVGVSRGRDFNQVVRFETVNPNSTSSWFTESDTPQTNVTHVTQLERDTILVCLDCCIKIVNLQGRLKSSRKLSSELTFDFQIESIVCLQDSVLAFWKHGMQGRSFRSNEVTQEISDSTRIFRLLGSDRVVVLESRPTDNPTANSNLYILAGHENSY
In words: Inhibition of MAP4K3 at 1 uM. Put shortly: as §1

The subject of experiment [16] is Proto-oncogene tyrosine-protein kinase receptor Ret (Homo sapiens), P07949 [V804M]. In words: Inhibition of RET V804M mutant at 1 uM.
For experiment [17], the target named is Dual specificity tyrosine-phosphorylation-regulated kinase 1B (Homo sapiens) (UniProt Q9Y463). Put plainly: Inhibition of DYRK1B at 1 uM.
Sequence of Dual specificity tyrosine-phosphorylation-regulated kinase 1B (Homo sapiens) (Q9Y463 whole entry, looked up): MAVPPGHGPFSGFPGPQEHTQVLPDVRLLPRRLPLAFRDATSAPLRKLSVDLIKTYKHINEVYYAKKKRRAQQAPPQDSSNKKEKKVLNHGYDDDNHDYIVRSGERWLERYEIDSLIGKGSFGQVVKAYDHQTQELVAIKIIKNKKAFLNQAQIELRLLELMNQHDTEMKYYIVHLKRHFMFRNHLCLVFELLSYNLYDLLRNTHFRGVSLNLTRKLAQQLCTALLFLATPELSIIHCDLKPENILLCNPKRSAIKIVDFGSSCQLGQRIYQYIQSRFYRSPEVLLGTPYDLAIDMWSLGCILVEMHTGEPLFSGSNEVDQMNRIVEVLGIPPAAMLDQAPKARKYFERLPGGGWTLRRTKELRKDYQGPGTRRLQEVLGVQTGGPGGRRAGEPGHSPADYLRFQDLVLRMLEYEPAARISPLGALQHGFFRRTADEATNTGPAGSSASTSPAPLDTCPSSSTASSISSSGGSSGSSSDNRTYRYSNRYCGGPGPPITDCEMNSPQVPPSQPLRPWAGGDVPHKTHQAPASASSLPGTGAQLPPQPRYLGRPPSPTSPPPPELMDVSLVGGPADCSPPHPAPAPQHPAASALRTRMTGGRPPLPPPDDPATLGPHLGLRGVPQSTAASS

Sequence of Wee1-like protein kinase 2 (Homo sapiens) (P0C1S8 whole entry, looked up): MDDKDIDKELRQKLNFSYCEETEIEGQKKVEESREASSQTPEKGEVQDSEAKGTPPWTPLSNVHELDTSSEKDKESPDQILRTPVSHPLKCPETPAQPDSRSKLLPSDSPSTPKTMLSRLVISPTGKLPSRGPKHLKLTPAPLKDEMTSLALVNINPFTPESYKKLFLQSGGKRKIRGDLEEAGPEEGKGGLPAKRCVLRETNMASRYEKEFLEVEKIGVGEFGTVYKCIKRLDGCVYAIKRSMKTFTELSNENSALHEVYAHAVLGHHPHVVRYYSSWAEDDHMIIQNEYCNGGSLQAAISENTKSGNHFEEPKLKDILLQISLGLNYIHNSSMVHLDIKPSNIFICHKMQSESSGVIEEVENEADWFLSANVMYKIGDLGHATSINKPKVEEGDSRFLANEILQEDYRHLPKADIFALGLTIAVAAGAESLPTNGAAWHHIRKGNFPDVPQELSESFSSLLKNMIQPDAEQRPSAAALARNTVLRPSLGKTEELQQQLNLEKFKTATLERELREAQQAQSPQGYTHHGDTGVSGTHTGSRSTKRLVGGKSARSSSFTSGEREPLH
Sequence of Misshapen-like kinase 1 (Homo sapiens) (Q8N4C8 whole entry, looked up): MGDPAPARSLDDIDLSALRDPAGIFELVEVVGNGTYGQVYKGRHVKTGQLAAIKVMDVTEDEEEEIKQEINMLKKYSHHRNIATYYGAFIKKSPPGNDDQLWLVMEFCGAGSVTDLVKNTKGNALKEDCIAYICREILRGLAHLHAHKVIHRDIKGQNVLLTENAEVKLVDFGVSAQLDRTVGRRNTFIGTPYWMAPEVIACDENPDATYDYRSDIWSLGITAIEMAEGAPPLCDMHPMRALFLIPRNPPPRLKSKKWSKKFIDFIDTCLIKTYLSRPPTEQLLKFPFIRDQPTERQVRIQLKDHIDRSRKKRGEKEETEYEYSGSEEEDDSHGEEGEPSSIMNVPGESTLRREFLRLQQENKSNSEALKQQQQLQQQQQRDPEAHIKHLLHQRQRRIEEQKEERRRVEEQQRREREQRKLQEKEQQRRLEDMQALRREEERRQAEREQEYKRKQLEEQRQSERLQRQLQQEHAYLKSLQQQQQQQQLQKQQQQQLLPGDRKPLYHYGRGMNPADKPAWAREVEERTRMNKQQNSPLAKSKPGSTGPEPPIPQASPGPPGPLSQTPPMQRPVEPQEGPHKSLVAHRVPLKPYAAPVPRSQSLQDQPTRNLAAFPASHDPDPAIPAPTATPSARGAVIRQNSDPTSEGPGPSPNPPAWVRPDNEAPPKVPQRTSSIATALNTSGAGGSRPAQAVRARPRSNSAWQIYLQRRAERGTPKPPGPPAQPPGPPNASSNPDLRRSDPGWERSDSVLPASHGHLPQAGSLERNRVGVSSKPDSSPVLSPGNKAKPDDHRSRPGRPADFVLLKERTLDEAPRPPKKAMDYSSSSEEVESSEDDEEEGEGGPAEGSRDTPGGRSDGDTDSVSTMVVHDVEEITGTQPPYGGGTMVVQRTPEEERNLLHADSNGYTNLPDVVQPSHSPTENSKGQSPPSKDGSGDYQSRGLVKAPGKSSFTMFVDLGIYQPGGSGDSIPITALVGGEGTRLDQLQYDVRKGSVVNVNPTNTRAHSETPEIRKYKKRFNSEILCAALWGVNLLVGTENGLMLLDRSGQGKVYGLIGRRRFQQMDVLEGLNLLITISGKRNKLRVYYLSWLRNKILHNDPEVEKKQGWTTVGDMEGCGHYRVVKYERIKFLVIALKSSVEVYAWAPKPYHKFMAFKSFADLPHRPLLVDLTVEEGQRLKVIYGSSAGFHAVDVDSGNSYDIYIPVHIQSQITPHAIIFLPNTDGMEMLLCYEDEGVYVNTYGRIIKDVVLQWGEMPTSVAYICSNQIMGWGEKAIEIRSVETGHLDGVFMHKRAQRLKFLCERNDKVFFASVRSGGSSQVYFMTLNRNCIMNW
Sequence of Proto-oncogene tyrosine-protein kinase receptor Ret (Homo sapiens), P07949 [V804M] (P07949 whole entry V804M): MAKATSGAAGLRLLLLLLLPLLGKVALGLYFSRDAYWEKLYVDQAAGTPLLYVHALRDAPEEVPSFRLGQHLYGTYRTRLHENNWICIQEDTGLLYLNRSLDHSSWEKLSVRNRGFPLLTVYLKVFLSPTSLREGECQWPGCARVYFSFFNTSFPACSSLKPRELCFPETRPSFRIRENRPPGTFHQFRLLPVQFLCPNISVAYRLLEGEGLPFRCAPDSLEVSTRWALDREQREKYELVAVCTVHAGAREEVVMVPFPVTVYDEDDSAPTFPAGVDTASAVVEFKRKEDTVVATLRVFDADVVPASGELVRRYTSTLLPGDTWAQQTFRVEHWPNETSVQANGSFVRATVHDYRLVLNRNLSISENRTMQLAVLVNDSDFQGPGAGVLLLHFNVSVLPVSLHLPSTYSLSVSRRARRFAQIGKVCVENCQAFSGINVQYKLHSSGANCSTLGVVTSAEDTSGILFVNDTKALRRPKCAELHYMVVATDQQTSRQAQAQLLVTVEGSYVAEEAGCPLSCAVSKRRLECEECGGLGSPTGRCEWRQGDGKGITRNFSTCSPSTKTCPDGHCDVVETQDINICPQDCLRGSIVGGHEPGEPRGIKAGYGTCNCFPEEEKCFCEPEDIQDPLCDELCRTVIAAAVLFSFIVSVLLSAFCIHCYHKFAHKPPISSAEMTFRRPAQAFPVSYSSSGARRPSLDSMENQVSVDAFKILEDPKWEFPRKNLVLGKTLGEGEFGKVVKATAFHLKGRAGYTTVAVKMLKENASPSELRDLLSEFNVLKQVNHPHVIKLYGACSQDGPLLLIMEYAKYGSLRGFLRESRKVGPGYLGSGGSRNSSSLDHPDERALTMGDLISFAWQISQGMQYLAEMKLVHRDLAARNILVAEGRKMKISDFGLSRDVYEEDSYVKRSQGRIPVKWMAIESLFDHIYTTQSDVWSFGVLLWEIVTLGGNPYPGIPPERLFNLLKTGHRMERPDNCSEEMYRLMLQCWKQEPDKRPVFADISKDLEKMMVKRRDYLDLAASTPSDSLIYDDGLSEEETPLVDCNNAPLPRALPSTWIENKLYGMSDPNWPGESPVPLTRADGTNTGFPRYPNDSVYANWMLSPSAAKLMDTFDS
Sequence of Cyclin-dependent kinase 11B (Homo sapiens) (P21127 whole entry): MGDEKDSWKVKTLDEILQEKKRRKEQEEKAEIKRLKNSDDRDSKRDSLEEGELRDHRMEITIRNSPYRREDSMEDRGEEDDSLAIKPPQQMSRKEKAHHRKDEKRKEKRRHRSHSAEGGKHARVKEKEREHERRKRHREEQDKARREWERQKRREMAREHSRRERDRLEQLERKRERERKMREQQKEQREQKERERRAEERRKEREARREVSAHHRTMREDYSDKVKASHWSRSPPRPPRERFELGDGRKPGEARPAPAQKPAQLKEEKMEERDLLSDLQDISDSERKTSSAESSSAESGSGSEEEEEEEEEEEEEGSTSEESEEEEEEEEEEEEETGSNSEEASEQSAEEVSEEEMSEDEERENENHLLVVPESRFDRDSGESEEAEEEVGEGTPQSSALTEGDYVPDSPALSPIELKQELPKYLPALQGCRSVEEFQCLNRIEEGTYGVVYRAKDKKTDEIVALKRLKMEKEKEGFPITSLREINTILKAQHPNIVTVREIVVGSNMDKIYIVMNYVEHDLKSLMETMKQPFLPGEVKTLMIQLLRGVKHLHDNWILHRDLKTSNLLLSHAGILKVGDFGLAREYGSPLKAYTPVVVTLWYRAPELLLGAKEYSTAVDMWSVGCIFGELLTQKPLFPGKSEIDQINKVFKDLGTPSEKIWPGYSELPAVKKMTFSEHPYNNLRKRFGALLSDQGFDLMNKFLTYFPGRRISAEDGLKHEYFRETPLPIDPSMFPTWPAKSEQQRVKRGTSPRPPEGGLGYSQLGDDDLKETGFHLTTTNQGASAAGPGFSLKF
Sequence of Casein kinase I isoform gamma-3 (Homo sapiens) (Q9Y6M4 whole entry, looked up, canonical isoform): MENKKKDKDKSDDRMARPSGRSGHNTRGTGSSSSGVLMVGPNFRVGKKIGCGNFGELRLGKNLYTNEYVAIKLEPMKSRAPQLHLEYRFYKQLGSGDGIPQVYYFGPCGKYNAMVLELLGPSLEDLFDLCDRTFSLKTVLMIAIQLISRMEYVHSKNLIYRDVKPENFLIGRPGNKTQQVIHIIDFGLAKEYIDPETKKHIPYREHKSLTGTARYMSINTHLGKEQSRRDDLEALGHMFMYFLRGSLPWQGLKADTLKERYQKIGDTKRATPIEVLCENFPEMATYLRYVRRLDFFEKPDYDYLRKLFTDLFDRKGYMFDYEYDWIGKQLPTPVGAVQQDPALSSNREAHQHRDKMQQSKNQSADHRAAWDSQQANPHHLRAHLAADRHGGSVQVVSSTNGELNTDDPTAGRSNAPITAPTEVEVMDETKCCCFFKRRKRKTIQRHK

For orientation: inhibition means the change of the read-out against control, counted positive when it falls. A low value points to a weak effect. Take `CN1CCN(c2ccc(-c3cnc4c(c3)N(Cc3cc(F)ccc3F)CCN4)cn2)CC1`: the inhibition in [1] was less than 50%; in experiment [2], less than 50%; in experiment [3] it was 67%; in [4], less than 50%; in experiment [5], less than 50%; in [6] it was less than 50%. The inhibition is less than 50% in experiment [7]; less than 50% in experiment [8]; less than 50% in [9]; less than 50% in [10]; 58.5% in experiment [11]; less than 50% in [12]. Besides, the inhibition in experiment [13], in experiment [14], in experiment [15], in experiment [16] and in [17] was less than 50% each time.
